Compound activity deposited in PubChem BioAssay by several laboratories.
In the library only some 1.9% were active in any assay of this set; here they are far more common.
HCV NS3 hel inh: HCV NS3 helicase inhibition; NS3 helicase DNA unwinding, Cy5 molecular beacon fluorescence; inhibition, % at 10.9 µM; 0.56% of 290,000 active; AID 1800;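 active = inhibition above the mean of all tested compounds plus 3 SD, set per campaign, cut at about 35% in these data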;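 note: 0% = DMSO wells and 100% = thioflavine S control wells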
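test system = hepatitis C virus NS3 helicase domain fragment enzyme | reagent = annealed dual-labelled DNA beacon duplex, ATP-started | times = 1 h at 25 °C | detection = Cy5 fluorescence, 0 and 60 min reads | read-out basis = percent inhibition from t60/t0 fluorescence ratio | control set = DMSO and thioflavine S | replication = one well per compound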
pCIP destab: lowers stability of the mouse p/CIP coactivator protein. F442A p/CIP-EGFP cells, EGFP fluorescence, 16 h. decrease of EGFP signal, % at 10 µM. 0.01% of 290,000 active. Q05BA5. AID 1984;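 active = EGFP signal decrease of at least 30% at 10 µM or well 3 SD below plate mean, unless failing retest; inactive = the rest, including hits failing retest or dose response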
DNA FID counter: fluorescent intercalator displacement, NS3 helicase counter-screen | 0.17% of 290,000 active | inhibition, % at 7.9 µM | DNA fluorescent intercalator displacement, fluorescence; in the data active = inhibition above about 37%;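 note: 0% = vehicle and 100% = reference compound; higher means more ethidium bromide displaced from hairpin DNA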
GPR7 antag: human neuropeptides B/W receptor 1 antagonism; P48145; AID 1861; 1.1% of 290,000 active; GPR7-expressing cells, fluorescence antagonist assay; inhibition, % at 4.4 µM; in the data active = inhibition above about 16%, passing the limit was not always enough;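 note: cells stimulated with the agonist NPW; 0% = agonist with vehicle and 100% = vehicle without agonist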
HCV core dimer: blocks dimerization of HCV core protein | TR-FRET GST/Flag-core106 dimerization, 1536-well | inhibition, % at 5 µM | 0.33% of 300,000 active | AID 1899;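 active = inhibition above the mean of all tested compounds plus 3 SD, set per screening campaign, cut at about 45% in these data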
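System: GST/Flag-tagged HCV core106 proteins. Incubation: compound-protein-antibody incubation 4 h at 22.5 °C. Technique: HTRF with 340 nm excitation, 617/671 nm emission. Medium: KF-containing HEPES buffer, pH 7.45, DTT, CHAPS, BSA. Read-out: inhibition (%) from 671 over 617 nm ratio. Also added: Eu(K)-anti-GST 90 ng/mL plus XL665-anti-Flag 1 µg/mL.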
* = called active by the depositor; . = not tested or not shown.

SMILES	HCV NS3 hel inh	pCIP destab	DNA FID counter	GPR7 antag	HCV core dimer
CC(=O)Nc1cccc(C(=O)/C=C/c2ccc(Br)cc2)c1	-17	-4	-10	20*	7
CN(C)c1cc(Nc2ccc(O)cc2)c([N+](=O)[O-])c2nonc12	2	-8	4	-22	0
O=C(NNC(=O)c1ccccc1F)c1ccc2nc[nH]c2c1	9	2	-3	-8	2
O=C(CSc1nnc(-c2cnccn2)n1Cc1ccco1)c1ccc2ccccc2c1	11	47*	-13	0	17
O=C(Nc1ccc(S(=O)(=O)Nc2nccs2)cc1)c1ccc(N2C(=O)c3ccccc3C2=O)cc1	29	-11	3	7	54*
COc1ccc(-c2nc(N)c(C#N)c(-c3cccnc3)c2C)cc1	4	-3	-26	-20	1
CC(Oc1ccc(Br)cc1)C(=O)Nc1cc(Cl)ccc1N1CCN(C)CC1 (configuration not stated)	.	.	.	.	-4
OC(c1cc(C(F)(F)F)nc2c(C(F)(F)F)cccc12)C1CCCCN1 (configuration not stated)	.	.	.	.	-7
O=C(NCc1cccnc1)/C(=C\c1ccc(-c2ccc(Cl)c(Cl)c2)o1)S(=O)(=O)c1ccccc1	-22	-13	-17	31*	1
CC(OC(=O)c1ccc(NC(=O)CC#N)cc1)C(=O)Nc1ccc(Oc2ccccc2)cc1 (configuration not stated)	17	-4	-17	3	47*
Cc1ccc(NC(=S)NCCN(C2CCCCC2)C2CCCC2)cc1	-27	-5	33	31*	-2
CCCCOc1ccccc1C1CC(=O)NC2=C1C(=O)CCC2 (configuration not stated)	-8	-10	-12	20*	2
COc1ccc2oc(C(=O)Nc3nc(-c4ccccn4)cs3)c(C)c2c1	.	.	.	.	56*
COc1ccc2oc(=O)c(/C(C)=N/Nc3nc(-c4cc(C)ccc4C)cs3)cc2c1	7	-7	1	4	56*
COc1cccc(C(C(=O)NCC2CCCO2)N(C(=O)Cn2nnc3ccccc32)c2ccccc2C(C)=O)c1OC (configuration not stated)	-2	9	-36	0	0
CC(=O)c1ccc(N(CC(=O)NC2CCCC2)C(=O)c2ccc(C)s2)cc1	-4	-5	-19	21*	-7
O=C(c1cc(-c2ccco2)nn1-c1cccc(Cl)c1)N1CCCCC1	23	-6	-19	-4	56*
CC(C)NC(=O)CSc1nnc(-c2ccc(F)cc2)c2ccccc12	2	8	-19	-18	11
COC(=O)c1cc(S(=O)(=O)N2CCN(c3ccc(F)cc3)CC2)c[nH]1	6	-10	-13	4	-4
COc1cc(C(=O)Nc2nnc(Cc3ccccc3)s2)cc(OC)c1OC	-20	7	-27	-7	.
CCCOc1ccc(C(=O)Nc2ccc(S(=O)(=O)Nc3onc(C)c3C)cc2)cc1	8	8	-32	-14	1
COc1ccccc1/C=C1\SC(=S)N(CCC(=O)Nc2ccc(C(=O)O)c(O)c2)C1=O	3	-8	38*	3	9
COc1ccc(OC)c(Nc2nc(NCCO)c3ccccc3n2)c1	-10	4	38*	-16	-13
N#Cc1ccsc1NC(=O)CSc1ncnc2ccccc12	18	5	-16	-10	80*
CCC(=O)NC(=S)Nc1ccc(NC(=O)c2ccc(OC)cc2)cc1	-1	-8	0	-10	0
SMILES	HCV NS3 hel inh	pCIP destab	DNA FID counter	GPR7 antag	HCV core dimer
Cc1ccc(S(=O)(=O)c2cc3c(=O)n4ccccc4nc3n(Cc3ccco3)c2=N)cc1C	19	-6	0	-5	70*
CCCCCCCCCC[n+]1cccc2c3ccccc3ccc21	-39	5	10	70*	.
CN(C(=O)COC(=O)CSc1cc(Cl)ccc1Cl)c1c(N)n(Cc2ccccc2)c(=O)[nH]c1=O	.	.	.	.	-2
CCOc1cc(/C=C2\SC(=Nc3ccc(F)cc3)N(c3ccc(F)cc3)C2=O)ccc1OCC(=O)O	12	-15	44*	2	19
C/C(=N/NC(=O)CNC(=O)COc1cccc(C)c1)c1ccc(Cl)cc1	8	-1	-25	-12	3
O=C(Cc1ccc(NC2=NC3CS(=O)(=O)CC3S2)cc1)NCc1ccccc1Cl (configuration not stated)	8	2	-9	0	-11
CCOc1ccc(C(=O)CCC(=O)N(CC)CC(=O)Nc2c(F)cccc2F)cc1	.	.	.	.	13
CCOc1ccc(S(=O)(=O)NCCC(=O)NCC2(N3CCCCC3)CCCCC2)cc1	2	-10	12	2	-15
COc1ccc(NC(=O)CCCC(=O)OCC(=O)c2cccc(OC)c2)cc1	0	-9	-34	9	-10
COc1ccc([N+](=O)[O-])c(S(=O)(=O)c2ccccc2)n1	-11	-6	5	20*	0
C#CCOCCOCCOCCNc1nc(N2CCN(C(=O)[C@H](Cc3cc4ccccc4[nH]3)n3cc([C@@H](N)C(C)CC)nn3)CC2)nc(N2CCN(C(=O)[C@H](Cc3cc4ccccc4[nH]3)n3cc([C@@H](N)CC(C)C)nn3)CC2)n1 (some centres not stated)	-74	-8	41*	26	-30
CN(C)S(=O)(=O)c1cccc(-c2nn(-c3ccccc3)cc2/C=C2\SC(=S)NC2=O)c1	32	-25	-13	-7	52*
CCn1c(SCC(=O)NCc2ccccc2)nnc1C(CO)NC(=O)c1ccccc1 (configuration not stated)	-2	4	-9	-10	0
CCCOc1cccc(C(=O)N/N=C/c2ccoc2)c1	7	6	-14	5	1
CCn1c2ccccc2c2cc(NC(=O)COC(=O)c3ccc(NC(=O)CC#N)cc3)ccc21	.	.	.	.	74*
Cc1cc(Nc2ccccc2)nc(NCc2ccccc2)n1	-89	4	22	37*	-8
O=C(Nc1ccc(-c2nc3ccccc3s2)c(OC(=O)c2ccccc2)c1)c1ccccc1	11	5	-2	0	58*
CCCC(c1nnnn1Cc1ccc(F)cc1)N1CCN(C2CCCCC2)CC1 (configuration not stated)	-11	5	11	33*	-3
O=C(N/N=C/c1ccc2ccccc2c1)c1ccc(COc2ccc3c(c2)CCC3)o1	0	-14	-4	-17	50*
CCCCN(C(=O)c1ccc(Br)o1)C1CCS(=O)(=O)C1 (configuration not stated)	.	.	.	.	0
CCCOc1ccc(N2C(=O)CC(N3CCN(c4ccc([N+](=O)[O-])cc4)CC3)C2=O)cc1 (configuration not stated)	-27	-3	-21	-4	3
COc1ccc(NC(=S)N(CCCN2CCCC2)Cc2cccn2Cc2ccc(Cl)cc2)cc1Cl	-75	-9	28	19*	-8
COc1ccc(-c2nn(-c3ccccc3)cc2C2CC(c3cccs3)=NN2C(=O)CCC(=O)O)cc1 (configuration not stated)	-1	4	-10	-8	18
Cc1nc2ccc(NC(=O)c3ccc(Cl)c(NC(=O)c4cccs4)c3)cc2s1	-5	3	-12	1	48*
O=[N+]([O-])c1ccc(N/N=C/C=C/c2ccco2)cc1	.	.	.	.	-1
